FXIa inh 1536: human FXIa protease inhibitors, primary screen, biochemical, 1536-well | 0.14% of 220,000 active | inhibition, % at 5 µM | AID 798, 2007 | purified FXIa, Boc-Glu-Ala-Arg-AMC fluorogenic substrate | Coagulation factor XI (Homo sapiens), P03951;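 active = inhibition of at least 40%; inactive = inhibition below 40%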;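 also: fluorescence of freed AMC excited at 355 nm; 0% = enzyme without compound and 100% = no enzyme blank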
KLK5 inh: human KLK5 protease inhibitors, primary screen, biochemical, 1536-well | Kallikrein-5 (Homo sapiens), Q9Y337 | recombinant hK5, fluorogenic AMC substrate cleavage | inhibition, % at 5 µM | 0.59% of 210,000 active | AID 873, 2007;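 active = inhibition of 40% or more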;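 also: 0% = enzyme controls without compound and 100% = no-enzyme blanks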
FXIIa inh 1536: human FXIIa protease inhibitors, primary screen, biochemical, 1536-well | Coagulation factor XII (Homo sapiens), P00748 | purified FXIIa, Boc-QGR-AMC fluorogenic substrate, 2 h | inhibition, % at 5 µM | 0.3% of 220,000 active | AID 800, 2007; in the data active = inhibition above about 40%;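 also: 0% = enzyme with no compound and 100% = blank without enzyme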
thrombin 1536: human alpha-thrombin inhibitors, primary screen, counter-screen for coagulation protease inhibitor project, biochemical, 1536-well, fluorogenic AMC substrate. Prothrombin (Homo sapiens), P00734. Boc-VPR-AMC fluorogenic substrate cleavage. inhibition, % at 5 µM. 0.26% of 220,000 active. AID 1046, 2008;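 active = inhibition at or above 40%; inactive = inhibition below 40%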;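 also: 0% = enzyme with no compound and 100% = wells without enzyme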
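System – human alpha-thrombin protein · Reagent – Boc-VPR-AMC substrate, 15 µM final · Compound – 5 µM single dose in 0.2% DMSO · Schedule – reaction at room temperature · Technique – AMC fluorescence at 355 nm excitation and 460 nm emission · Read-out basis – % inhibition relative to enzyme controls and enzyme-free blanks · Control set – no-compound enzyme wells and no-enzyme blanks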
Calb biofilm kill: clotrimazole potentiators killing C. albicans biofilm, primary screen, 4-compound mixtures; C. albicans biofilm persisters + clotrimazole, fluorescence viability; primary screen in compound mixtures of four per well; inhibition, % at 7.6 µM; 0.02% of 120,000 active;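 active = inhibition above 30.3% in the primary screen of four-compound pools, then above 30% when the compound was retested; inconclusive = passed the primary limit but could not be retested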;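 also: compounds exposed to preformed 24 h biofilms for 48 h; 0% = untreated biofilm control and 100% = clotrimazole plus chlorhexidine kill blank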
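System: C. albicans CAF4-2 wild-type biofilms; Medium: RPMI/MOPS medium, pH 7.0; Reagent: Clotrimazole, 50 µg/mL; Times: biofilm formation 24 h, compound exposure 48 h, 37 °C; Detection: 2-h Alamar Blue fluorescence, 535/590 nm excitation/emission; Evaluation: percent inhibition of biofilm viability.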
Furin inhibitor: human furin inhibitors, primary screen, biochemical, fluorescence intensity | P09958 | 0.061% of 220,000 active | AID 463115, 2010 | purified furin, fluorogenic substrate cleavage | inhibition, % at 20 µM or 30 µM; in the data active = inhibition above about 25%
Active calls of the source: *; ? = inconclusive; . = no result shown. Rows were chosen to be rich in hits. Some 1.1% of all compounds tested hit in one or more screens of this group.

SMILES	FXIa inh 1536	KLK5 inh	FXIIa inh 1536	thrombin 1536	Calb biofilm kill	Furin inhibitor
COc1ccc(OCC(=O)N2CCN(Cc3ccc4c(c3)OCO4)CC2)cc1	4	.	12	2	16	-23
Nc1ccncc1Cl	32	41*	28	16	19	-1
Cc1ncc(CN2CCCC(C(=O)c3ccc(C(C)(C)C)cc3)C2)s1 (stereo unspecified)	29	35	63*	3	11	-7
Cc1ccccc1OCCCn1cc(C(=O)C(=O)N2CCOCC2)c2ccccc21	-1	-2	6	-5	9	-6
CN(C(=O)Oc1ccc(C(C)(C)C)cc1)c1ccccc1	4	5	17	3	-7	-14
CCOC(=O)c1ccc(N=C(c2ccccc2)c2c(O)n(C)c(=O)n(C)c2=O)cc1	-13	43*	-1	-8	21	-4
COC(=O)C(O)(c1c(C)[nH]n(-c2ccccc2)c1=O)C(F)(F)F (stereo unspecified)	11	99*	23	13	.	-20
COC(=O)c1ccc(C(C(=O)NC2CCCCC2)N(CCN2CCOCC2)C(=O)Cc2cccs2)cc1 (stereo unspecified)	1	-1	100*	-8	7	-20
COc1ccc(C(=O)C2CCCN(Cc3cnc(C)s3)C2)cc1OC (stereo unspecified)	2	.	10	0	13	-10
O=C(c1cccn2c(=O)c3cc(Br)ccc3nc12)N1CCC2(CC1)OCCO2	55*	38	1	20	.	-15
CCCn1cc(CN2CCCC(C(=O)c3cccc(OC)c3)C2)c(C)n1 (stereo unspecified)	32	21	75*	-7	6	-11
O=C(c1cccnc1)C1CCCN(Cc2nc(-c3cnccn3)no2)C1 (stereo unspecified)	37	26	41*	30	12	-7
COC(=O)C(O)(c1c[nH]c2ccccc12)C(F)(F)F (stereo unspecified)	5	-15	22	1	.	-19
CCN1C(=O)/C(=C/c2ccc(N(CC)CC)cc2OC)C(=O)NC1=S	7	2	11	1	5	-2
CC(=O)CC(c1ccccc1[N+](=O)[O-])c1c(O)c2ccccc2oc1=O (stereo unspecified)	1	-9	4	-9	22	-11
O=C(N/N=C/c1c(O)n(CCc2ccc(F)cc2)c(=O)[nH]c1=O)c1ccncc1	-1	-22	1	-16	-8	-1
Cc1ccccc1-n1c(O)c(C=Nc2ccc3c(c2)OCO3)c(=O)[nH]c1=O	-8	6	-7	-1	.	27*
Cn1cccc1/C=C1\C(=O)NC(=O)N(Cc2ccccc2Cl)C1=O	48*	18	32	10	?	-11
O=[N+]([O-])c1cc(S(=O)(=O)c2ccc(O)c([N+](=O)[O-])c2)ccc1O	-5	-47	-1	-13	17	-12
O=C(N/N=C/c1c(O)n(CCc2ccccc2)c(=O)[nH]c1=O)c1ccncc1	-6	-28	-2	50*	12	2
CC(=O)NC(Cc1ccc(N(CCCl)CCCl)cc1)C(=O)NC(CC(C)C)C(=O)O (stereo unspecified)	-5	-3	2	-9	8	-31
CCN1CCC2(CC1)NC(=O)c1ccccc1O2	-6	.	6	-3	12	-36
COc1ccc(OCC(=O)N2CCN(Cc3ccc(SC)cc3)CC2)cc1	-2	1	4	49*	12	-30
CN(C)C(=O)Oc1cccc(-c2cn3cc(Cl)ccc3n2)c1	-1	-15	2	-7	8	-14
CN(C)C(=O)Oc1ccc(-c2cn3cc(Cl)ccc3n2)cc1	4	44*	10	27	25	0
CCOP(=O)(OCC)C(NC(=O)c1ccccc1Cl)=C(Cl)Cl	-9	-2	3	-2	.	-17
O=C(NCc1ccccn1)c1ccccc1Cl	4	61*	14	11	.	-11

Source: PubChem BioAssay
